Experimental data as given in ChEMBL document CHEMBL5104201, “Prodrugs of a 1-Hydroxy-2-oxopiperidin-3-yl Phosphonate Enolase Inhibitor for the Treatment of ENO1-Deleted Cancers” (J Med Chem, 2022).

Tests used:
[1] = Cytotoxicity against human LN-319 cells expressing ENO1 assessed as cell growth inhibition incubated for 6 days by cystal violet staining based analysis; type: functional; conditions: LN-319, 144 h
[2] = tested on: Panel NCI-60 (60 carcinoma cell lines); test: Cytotoxicity against human NCI-60 cells assessed as reduction in cell viability at 10 uM incubated for […]; type: functional
Summary of the method: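 NCI DTP one-dose screen: single 10 μM dose, […], across the 60-line panel (some lines absent when unavailable). Cells kept in RPMI 1640 with 5% FBS and 2 mM L-glutamine, seeded at 5000–40,000 cells/well by doubling time. Percent growth given relative to drug-free untreated control and to cell number at time zero.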

[3] = Stability of compound in phosphate buffer at pH 7 incubated for 3 hrs; type: physicochemical; conditions: pH 7, 3 h
Summary of the method: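 Stability followed by 31P NMR in 5 mM phosphate-buffered D2O at pH 7.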

[4] = Prodrug conversion in human plasma assessed as (1-hydroxy-2-oxopiperidin-3-yl) phosphonic acid formation measured after 3 hrs by 31P-NMR analysis; type: ADME, cell-free
Summary of the method: (§1)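 Prodrug dissolved in DMSO and added to 80% human serum/plasma with 20% D2O, final 2 mM unless stated otherwise. Samples held at 37 °C between timepoints. Read by 31P NMR (CPD, 500 scans), with 1H–31P HSQC where applicable. Peaks integrated and normalised to the phosphate peak at 0 ppm.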

[5] = Stability of compound in human serum incubated for 72 hrs by 31P-NMR analysis; type: ADME, cell-free; summary of the method: as §1
[6] = Stability of compound in human plasma incubated for 3 hrs by 31P-NMR analysis; type: ADME, cell-free; summary of the method: as §1
[7] = Stability of compound in culture media incubated for 72 hrs by 31P-NMR analysis; type: physicochemical
Summary of the method: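 Prodrug (final 2 mM unless stated otherwise) in 80% DMEM with 20% D2O, kept at 37 °C between timepoints. Species followed by 31P NMR (CPD, 500 scans).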

[8] = Metabolic stability of the compound in human serum over 12 hrs by 31P-NMR analysis; type: ADME, cell-free; summary of the method: as §1
[9] = Metabolic stability of the compound in human serum measured over 366 hrs by 31P-NMR analysis; type: ADME, cell-free; summary of the method: as §1
[10] = Metabolic stability of the compound in human serum measured over 9 hrs by 31P-NMR analysis; type: ADME, cell-free; summary of the method: as §1
[11] = Metabolic stability of the compound in human serum measured over 16 hrs by 31P-NMR analysis; type: ADME, cell-free; summary of the method: as §1

Compound	IC50 [1] [µM]	other results
O=C1C(P(=O)(NCc2ccccc2)OCOC(=O)N2CCC(N3CCCCC3)CC2)CCCN1O (configuration not stated)	> 100	
CCCCCCCCCCCCCCCCOCCCOP(=O)(O)C1CCCN(O)C1=O (configuration not stated)		Activity [2]: 14%
CC(C)C(=O)ON1CCCC(P2(=O)OCc3ccccc3O2)C1=O (configuration not stated)		Stability [3]: Stable; Drug metabolism [4]: Metabolite_Detected; Stability [5]: Stable; Stability [6]: Unstable; Stability [7]: Stable
CNP(=O)(OCOC(=O)C(C)(C)C)C1CCCN(O)C1=O (configuration not stated)	5.4	
CC(C)(C)C(=O)OCOP(=O)(NCc1cccc(F)c1)C1CCCN(O)C1=O (configuration not stated)	2.38	
CC(C)(C)C(=O)OCOP(N)(=O)C1CCCN(O)C1=O (configuration not stated)	426	
N#CCOP(=O)(OC#N)C1CCCN(O)C1=O (configuration not stated)	> 100	
N#CCOP(=O)(NCc1ccccc1)C1CCCN(O)C1=O (configuration not stated)	0.775	
O=C1C(P(=O)(NCc2ccccc2)Oc2ccc(F)cc2)CCCN1O (configuration not stated)	> 100	
CC(C)(C)C(=O)OCOP(=O)(OCOC(=O)C(C)(C)C)C1CCCN(O)C1=O (configuration not stated)		Activity [2]: 7.1%; Stability [8]: Unstable
O=C1C(P(=O)(O)O)CCCN1O (configuration not stated)	3000	
CN(C)P(=O)(OCOC(=O)C(C)(C)C)C1CCCN(O)C1=O (configuration not stated)	12.9	
CC(C)OC(=O)[C@H](C)NP(=O)(Oc1ccccc1)C1CCCN(O)C1=O (some centres not stated)		Stability [9]: Stable; Stability [10]: Stable; Stability [11]: Stable
CCCCCCCCCCCCNP(=O)(O)C1CCCN(O)C1=O (configuration not stated)	> 100	
CC(C)OC(=O)[C@H](C)NP(=O)(N[C@@H](C)C(=O)OC(C)C)C1CCCN(O)C1=O (some centres not stated)	> 100	
